Half-life, IC50 and Kd data for 90 compounds are collected here from ChEMBL document CHEMBL1138344, “Nuclear magnetic resonance fragment-based identification of novel FKBP12 inhibitors” (J Med Chem, 2007).

Tested on in one data set: not listed separately
Put plainly: Metabolic stability in human liver microsomes. It counts as ADME, Microsome. The method, boiled down: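 Pooled human liver microsomes with an NADPH-generating system (DETAPAC, NADP+, glucose-6-phosphate, G6P dehydrogenase) in 50 mM potassium phosphate pH 7.4. Started by adding compound from a 5 mM stock (FK506 stock 0.5 mM). Aliquots taken at 0, 10, 25, 40 and 60 min and extracted with dichloromethane/isopropanol 3:1. Half-life determined.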
Background: Microsomes from liver hold many membrane-bound enzymes, among them those of drug oxidation.
Consider `CC(C)c1ccc(SCC(=O)N2CCOCC2C(=O)OCCCc2cccnc2)cc1` (configuration not stated), for which the half-life – broadly, how long it takes for the measured level to halve – amounted to 40 min. Still for that read-out and setting: the result for `COC(=O)C1COCCN1C(=O)C(F)(F)Sc1ccc(C(C)C)cc1` (configuration not stated) reads 40 min. The same measure, in the same setting: then `COc1ccc(CCC(=O)N2CCOCC2)cc1`, with 40 min; and `CC(C)c1ccc(SCC(=O)N2CCOCC2)cc1`, with 40 min.

`CC(C)c1ccc(SCC(=O)N2CCOCC2C(=O)O)cc1` (configuration not stated) showed a half-life of more than 60 min.

In the case of `COC(=O)[C@@H]1CCCCN1C(=O)C(=O)c1cc(OC)c(OC)c(OC)c1`, the half-life is 40 min.

In the case of `C=CC[C@@H]1/C=C(\C)C[C@H](C)C[C@H](OC)[C@H]2O[C@@](O)(C(=O)C(=O)N3CCCC[C@H]3C(=O)O[C@H](/C(C)=C/[C@@H]3CC[C@@H](O)[C@H](OC)C3)[C@H](C)[C@@H](O)CC1=O)[C@H](C)C[C@@H]2OC` [TACROLIMUS ANHYDROUS], the half-life is more than 60 min. On the same count and under the same terms, then `COC(=O)C1COCCN1C(=O)CSc1ccc(C(C)C)cc1` (configuration not stated), with 40 min.

Molecular target in the next data set: not listed separately
Kind of data set: Inhibition of testosterone 6-hydroxylase. The arrangement: species or system Homo sapiens. The method, boiled down:
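Pooled human liver microsomes with an NADPH-generating system (DETAPAC, NADP+, glucose-6-phosphate, G6P dehydrogenase) in 50 mM potassium phosphate pH 7.4. Compound added, then testosterone substrate; 10 min shaking at 37 °C, stopped with cold ethyl acetate. Read-out is 6-hydroxytestosterone formation. IC50 estimated, or determined in detail for some compounds.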
`CC(C)c1ccc(SCC(=O)N2CCOCC2C(=O)OCCCc2cccnc2)cc1` (configuration not stated): the IC50 (usually the concentration needed to halve the response being measured) was found to be 0.81 µM. On the same count and under the same terms, the result for `C=CC[C@@H]1/C=C(\C)C[C@H](C)C[C@H](OC)[C@H]2O[C@@](O)(C(=O)C(=O)N3CCCC[C@H]3C(=O)O[C@H](/C(C)=C/[C@@H]3CC[C@@H](O)[C@H](OC)C3)[C@H](C)[C@@H](O)CC1=O)[C@H](C)C[C@@H]2OC` [TACROLIMUS ANHYDROUS] reads 2.26 µM.

In the next data set the target is Peptidyl-prolyl cis-trans isomerase FKBP1A (Homo sapiens, UniProt P62942).
Chain of Peptidyl-prolyl cis-trans isomerase FKBP1A (P62942 whole entry): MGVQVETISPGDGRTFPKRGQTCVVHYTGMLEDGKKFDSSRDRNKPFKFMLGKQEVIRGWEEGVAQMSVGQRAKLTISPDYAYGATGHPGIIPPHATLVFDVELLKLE
With `Cc1cc(C)c(C)c(OCC(=O)N2CCOCC2)c1`, the dissociation constant (Kd) (as a rule, the concentration at which binding is half-saturated) was more than 1000 µM. Same read-out and setting: then `Cc1cc(OCC(=O)N2CCOCC2)ccc1C(C)C`, with 187 µM; and `Cc1ccc(OCC(=O)N2CC(C)OC(C)C2)cc1C` (configuration not stated), with more than 5000 µM.

Consider `c1ccc2[nH]c(-c3cscn3)nc2c1` [THIABENDAZOLE], for which the affinity, expressed as Kd, was 60 µM. Still for that read-out and setting: then `O=C(COc1ccc(F)cc1)N1CCOCC1`, with 576 µM; and `Brc1ccccc1Cn1c(-c2cscn2)nc2ccccc21`, with more than 3000 µM. The same measure, in the same setting: then `CC(=O)c1cccc(NS(=O)(=O)N2CCCCC2)c1`, with 552 µM; and `Cc1ccc(Cl)cc1NS(=O)(=O)N1CCCCC1`, with more than 3700 µM; and `O=S(=O)(Nc1ccc(Br)cc1)N1CCCCC1`, with 299 µM.

`Fc1ccc(Cn2c(-c3cscn3)nc3ccccc32)c(Cl)c1`: the Kd was more than 4000 µM. The same measure, in the same setting: the result for `Cc1cc(OCC(=O)N2CCOCC2)cc(C(C)C)c1Cl` reads 576 µM; that for `CC(C)c1ccc(SCC(=O)N2CCOCC2C(=O)OCCCc2cccnc2)cc1` (configuration not stated), 5.6 µM.

Compound `CC(C)c1ccc(CCC(=O)N2CCOCC2)cc1` registered a Kd of 2.3 µM. On the same count and under the same terms, then `Cc1cc(Cl)ccc1OCC(=O)N1CCOCC1`, with more than 1000 µM; and `CCOc1ccc(OCC(=O)N2CCOCC2)cc1`, with 576 µM. For `CCOc1ccc(NS(=O)(=O)N2CCCCC2)cc1`, the Kd is more than 1230 µM.

Take `Nc1nc(-c2nc3ccccc3[nH]2)cs1`: the affinity, expressed as Kd, was 98 µM. On the same count and under the same terms, the result for `Cc1ccc2cccc(SCC(=O)N3CCOCC3)c2n1` reads more than 1400 µM. Still for that read-out and setting: the result for `CSc1ccccc1NC(=O)Cn1c(-c2cscn2)nc2ccccc21` reads more than 4000 µM. The compound `Nc1cccc(OCC(=O)N2CCOCC2)c1` returned a Kd of more than 5000 µM. For the compound `O=C(CSc1ccc2ccccc2c1)N1CCOCC1`, the Kd was more than 1400 µM.

For `O=C(COc1ccc(S(=O)(=O)NC2CCCC2)cc1)N1CCOCC1`, the dissociation constant Kd was 755 µM. On the same count and under the same terms, then `CC(C)c1ccc(S(=O)(=O)CC(=O)N2CCOCC2C(=O)OCCCc2ccc[n+]([O-])c2)cc1` (configuration not stated), with 1280 µM; and `O=C(COc1ccccc1)N1CCOCC1`, with more than 1030 µM; and `O=C(CSc1ccc(Cl)cc1)N1CCOCC1`, with 15 µM. Same read-out and setting: then `c1ccc2c(c1)nc(-c1cscn1)n2Cc1ccc(-c2nnn[nH]2)cc1`, with more than 3000 µM. In the case of `Cc1cc(C)cc(NS(=O)(=O)N2CCCCC2)c1`, the Kd is more than 1860 µM. The same measure, in the same setting: then `Cc1cc(S(=O)(=O)N2CCCC2)ccc1OCC(=O)N1CCOCC1`, with 576 µM; and `COc1cc2c(cc1NS(=O)(=O)N1CCCCC1)oc1ccccc12`, with more than 3700 µM. On the same count and under the same terms, the result for `O=S(=O)(Nc1ccc(F)cc1)N1CCCCC1` reads 319 µM. On the same count and under the same terms, then `COC(=O)C1COCCN1C(=O)C(F)(F)Sc1ccc(C(C)C)cc1` (configuration not stated), with 190 µM. For the compound `O=C(COc1ccc(Cl)cc1Cl)N1CCOCC1`, the equilibrium dissociation constant (Kd) was more than 1030 µM. On the same count and under the same terms, the result for `O=C(Cn1c(-c2cscn2)nc2ccccc21)Nc1ccc(Cl)cc1` reads more than 4000 µM. The same measure, in the same setting: then `COc1cc(CNCc2cccs2)ccc1OCC(=O)N1CCOCC1`, with more than 5000 µM. The same measure, in the same setting: the result for `COc1ccc(CCC(=O)N2CCOCC2)cc1` reads 204 µM; that for `Cc1cc(N)cc(C)c1OCC(=O)N1CCOCC1`, more than 2400 µM; that for `CCCCNS(=O)(=O)c1ccc(OCC(=O)N2CCOCC2)cc1`, 755 µM.

For `Cc1cc(C)c(OCC(=O)N2CCOCC2)c(C)c1`, the Kd is more than 1500 µM. Compound `Cc1ccc(OCC(=O)N2CCOCC2)cc1C` had a Kd of 231 µM.

In turn, `O=C(COc1ccccc1F)N1CCOCC1` showed a Kd of 357 µM. Take `O=S(=O)(Nc1ccc2c(c1)oc1ccccc12)N1CCCCC1`: the dissociation constant Kd was more than 3700 µM. On the same count and under the same terms, the result for `O=S(=O)(Nc1cc(Cl)cc(Cl)c1)N1CCCCC1` reads 155 µM; that for `O=[N+]([O-])c1ccc(NS(=O)(=O)N2CCCCC2)cc1`, 167 µM; that for `CC(C)c1ccc(SCC(=O)N2CCOCC2C(=O)O)cc1` (configuration not stated), 426 µM. On to `Cc1ccc(SCC(=O)N2CC(C)OC(C)C2)cc1` (configuration not stated), for which the Kd is more than 4000 µM. `O=C(COc1cc(Cl)c(Cl)cc1Cl)N1CCOCC1`: binding was put at a Kd of 450 µM. Same read-out and setting: then `Cc1ccc(-c2ccc(OCC(=O)N3CCOCC3)cc2)cc1`, with 755 µM.

The compound `N#Cc1ccccc1Cn1c(-c2cscn2)nc2ccccc21` returned a Kd of more than 4000 µM.

Turning to `O=C(COc1cccc(Cl)c1)N1CCOCC1`, binding was put at a Kd of 755 µM.

As for `Cc1cc(OCC(=O)N2CCOCC2)ccc1NC(=O)OCc1ccccc1`, the dissociation constant (Kd) was more than 1500 µM. The same measure, in the same setting: then `COC(=O)[C@@H]1CCCCN1C(=O)C(=O)c1cc(OC)c(OC)c(OC)c1`, with 3 µM. The same measure, in the same setting: the result for `CC(C)c1ccc(SC(F)(F)C(=O)N2CCOCC2)cc1` reads 2.8 µM; that for `Cc1cc(OCC(=O)N2CC(C)OC(C)C2)cc(C)c1Cl` (configuration not stated), more than 5000 µM. On the same count and under the same terms, then `FC(F)(F)c1cccc(Cn2c(-c3cscn3)nc3ccccc32)c1`, with more than 3000 µM. `Clc1cccc(Cl)c1Cn1c(-c2cscn2)nc2ccccc21` gave a Kd of more than 4000 µM. `Cc1ccc(C(C)C)c(OCCNC(=O)c2ccccc2OCC(=O)N2CCOCC2)c1` gave a Kd of more than 2500 µM.

With `CC(C)c1ccccc1OCC(=O)N1CCOCC1`, the equilibrium dissociation constant (Kd) is more than 2500 µM. In turn, `Cc1ccc(NS(=O)(=O)N2CCCCC2)c(C)c1` came in with a Kd of 287 µM.

In turn, `c1ccc2c(c1)nc(-c1cscn1)n2CCCc1nnn[nH]1` gave a dissociation constant Kd of more than 1500 µM. Still for that read-out and setting: the result for `O=C(CSc1ccccc1)N1CCOCC1` reads 15.3 µM; that for `CCc1ccccc1OCC(=O)N1CCOCC1`, more than 1500 µM; that for `O=C(Nc1ccc(OCC(=O)N2CCOCC2)cc1)c1cccnc1`, more than 5000 µM. Same read-out and setting: the result for `COc1ccc(OCC(=O)N2CCOCC2)cc1` reads 357 µM; that for `CC(C)c1ccc(SCC(=O)O)cc1`, more than 4000 µM. Still for that read-out and setting: the result for `Cc1ccc(NS(=O)(=O)N2CCCCC2)cc1` reads 289 µM; that for `Cc1ccc(S(=O)(=O)CC(=O)N2CCOCC2)cc1`, more than 5000 µM. For `O=C(Nc1ccc(OCC(=O)N2CCOCC2)cc1)c1ccccc1Cl`, the equilibrium dissociation constant (Kd) was more than 2500 µM. `CC1CN(C(=O)COc2ccccc2Cl)CC(C)O1` (configuration not stated) had a Kd of more than 5000 µM. Still for that read-out and setting: the result for `Cc1ccc(OCC(=O)N2CCOCC2)c(C)c1` reads more than 1000 µM. Still for that read-out and setting: then `O=C(Nc1cccc(Cl)c1Cl)c1ccccc1OCC(=O)N1CCOCC1`, with more than 5000 µM.

In turn, `O=C(O)c1ccccc1SCC(=O)N1CCOCC1` gave a Kd of more than 3700 µM. Still for that read-out and setting: then `Cc1cc(OCC(=O)N2CCOCC2)cc(C)c1Cl`, with 231 µM; and `Cc1nnc(SCC2=NOCC2)n1-c1ccccc1`, with 39 µM. The same measure, in the same setting: the result for `O=C(O)c1cc(C(F)(F)F)ccc1SCC(=O)N1CCOCC1` reads 453 µM. Still for that read-out and setting: then `O=C(Cn1c(-c2cscn2)nc2ccccc21)Nc1ccccc1F`, with more than 4000 µM. The compound `Cc1ccc(SCC(=O)N2CCOCC2)cc1` displayed a dissociation constant (Kd) of 15 µM. `Cc1ccc(NS(=O)(=O)N2CCCCC2)cc1Cl` had a dissociation constant (Kd) of 135 µM.

`CC(C)c1ccc(OCC(=O)N2CCOCC2)cc1` returned a Kd of 100 µM. The same measure, in the same setting: then `Cc1cc(S(=O)(=O)Nc2cccc(C(F)(F)F)c2)ccc1OCC(=O)N1CCOCC1`, with 576 µM; and `CC(C)NS(=O)(=O)c1ccc(OCC(=O)N2CCOCC2)cc1`, with more than 1000 µM. In turn, `O=C(COc1ccc2c(c1)OCO2)N1CCOCC1` had a Kd of 576 µM.

Turning to `CCc1ccc(OCC(=O)N2CCOCC2)cc1`, binding was characterised by a dissociation constant (Kd) of 123 µM.

Compound `CC1CN(C(=O)CSc2ccccc2)CC(C)O1` (configuration not stated) registered a Kd of 726 µM. The same measure, in the same setting: the result for `COC(=O)C1COCCN1C(=O)CS(=O)(=O)c1ccc(C(C)C)cc1` (configuration not stated) reads 505 µM. Same read-out and setting: then `O=C(CSc1cccc2cccnc12)N1CCOCC1`, with more than 1400 µM; and `Cc1ccc(NS(=O)(=O)c2ccc(OCC(=O)N3CCOCC3)cc2)cc1`, with more than 1000 µM. On the same count and under the same terms, then `O=C(Nc1ccc(OCC(=O)N2CCOCC2)cc1)c1ccccc1F`, with more than 1500 µM.
